Reference: ChEMBL document CHEMBL1152534, “Synthesis of oxalamide and triazine derivatives as a novel class of hybrid 4-aminoquinoline with potent antiplasmodial activity” (Bioorg Med Chem, 2009)
Values after ≈ are worked out from the molar mass of the structure shown.

Tested on: Plasmodium falciparum
Assay: Antimalarial activity against chloroquine-sensitive Plasmodium falciparum 3D7 […] after 72 hrs by twofold serial dilution method
Format: functional, organism-based
Settings: Plasmodium falciparum, 3D7, Vero, 72 h; read-out: IC50; call rule not given here
Procedure, shortened: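 P. falciparum 3D7 erythrocyte culture, 2.5% cell suspension at 0.5% parasitaemia. Compounds were twofold serially diluted from 500 ng/mL (seven concentrations) in duplicate wells and incubated 72 h. Lysis buffer with SYBR Green I (Tris pH 7.5, EDTA, saponin, Triton X-100) was added, followed by 1 h at room temperature and a fluorescence read. IC50 from non-linear regression dose–response curves.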

Row | SMILES | IC50
1 | CN(C)CCNc1nc(NCCCNc2ccnc3cc(Cl)ccc23)nc(N2CCOCC2)n1 | 0.164 µg/mL (≈ 0.337 µM)
2 | O=C(NCCN1CCOCC1)C(=O)N1CCN(CCNc2ccnc3cc(Cl)ccc23)CC1 | 0.262 µg/mL (≈ 0.551 µM)
3 | CCN(CC)CCNc1nc(NCCNc2ccnc3cc(Cl)ccc23)nc(N2CCOCC2)n1 | 0.0297 µg/mL (≈ 0.0595 µM)
4 | CCN(CC)CCNC(=O)C(=O)N1CCN(c2ccnc3cc(Cl)ccc23)CC1 | 0.042 µg/mL (≈ 0.1 µM)
5 | CN(C)CCNC(=O)C(=O)N1CCN(CCNc2ccnc3cc(Cl)ccc23)CC1 | 0.0844 µg/mL (≈ 0.195 µM)
6 | CCN(CC)CCNC(=O)C(=O)N1CCN(CCNc2ccnc3cc(Cl)ccc23)CC1 | 0.0798 µg/mL (≈ 0.173 µM)
7 | O=C(NCCCNc1ccnc2cc(Cl)ccc12)C(=O)NCCCN1CCOCC1 | 0.0254 µg/mL (≈ 0.0586 µM)
8 | Clc1ccc2c(NCCNc3nc(NCCN4CCOCC4)nc(N4CCOCC4)n3)ccnc2c1 | 0.0482 µg/mL (≈ 0.0937 µM)
9 | CCCCNC(=O)C(=O)NCCNc1ccnc2cc(Cl)ccc12 | 0.233 µg/mL (≈ 0.668 µM)
10 | Clc1ccc2c(NCCCNc3nc(NCCN4CCOCC4)nc(N4CCOCC4)n3)ccnc2c1 | 0.0179 µg/mL (≈ 0.0338 µM)
11 | CN(C)CCNc1nc(NCCCNc2ccnc3cc(Cl)ccc23)nc(N2CCCCC2)n1 | 0.0156 µg/mL (≈ 0.0323 µM)
12 | CCN(CC)CCNc1nc(NCCNc2ccnc3cc(Cl)ccc23)nc(N2CCCCC2)n1 | 0.0147 µg/mL (≈ 0.0295 µM)
13 | CN(C)CCNC(=O)C(=O)NCCNc1ccnc2cc(Cl)ccc12 | 0.0316 µg/mL (≈ 0.0868 µM)
14 | CCN(CC)CCNc1nc(NCCCNc2ccnc3cc(Cl)ccc23)nc(N2CCOCC2)n1 | 0.0403 µg/mL (≈ 0.0783 µM)
15 | CN(C)CCNC(=O)C(=O)NCCCNc1ccnc2cc(Cl)ccc12 | 0.0264 µg/mL (≈ 0.0699 µM)
16 | Clc1ccc2c(NCCNc3nc(NCCCN4CCOCC4)nc(N4CCCCC4)n3)ccnc2c1 | 0.0656 µg/mL (≈ 0.125 µM)
17 | CN1CCN(c2nc(NCCNc3ccnc4cc(Cl)ccc34)nc(N3CCCCC3)n2)CC1 | 0.00788 µg/mL (≈ 0.0163 µM)
18 | O=C(NCCCN1CCOCC1)C(=O)NCCNc1ccnc2cc(Cl)ccc12 | 0.0313 µg/mL (≈ 0.0746 µM)
19 | CN(C)CCNc1nc(NCCNc2ccnc3cc(Cl)ccc23)nc(N2CCCCC2)n1 | 0.0159 µg/mL (≈ 0.0338 µM)
20 | O=C(NCCCNc1ccnc2cc(Cl)ccc12)C(=O)NCCN1CCOCC1 | 0.0822 µg/mL (≈ 0.196 µM)
21 | Clc1ccc2c(NCCNc3nc(NCCCN4CCOCC4)nc(N4CCOCC4)n3)ccnc2c1 | 0.0222 µg/mL (≈ 0.042 µM)
22 | CCCCNC(=O)C(=O)NCCCNc1ccnc2cc(Cl)ccc12 | 0.233 µg/mL (≈ 0.643 µM)
23 | CCN(CC)CCNC(=O)C(=O)NCCNc1ccnc2cc(Cl)ccc12 | 0.0503 µg/mL (≈ 0.128 µM)
24 | CN1CCN(c2nc(NCCCNc3ccnc4cc(Cl)ccc34)nc(N3CCOCC3)n2)CC1 | 0.0401 µg/mL (≈ 0.0805 µM)

Tested on: not listed separately
Assay: Selectivity index, ratio of CC50 for african green monkey (Cercopithecus aethiops) Vero cells to IC50 for chloroquine-sensitive Plasmodium falciparum 3D7
Format: functional
Settings: not given
Procedure, shortened: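 SI is Vero CC50 divided by the antiplasmodial IC50. For CC50, Vero (C-1008) cells at 1 × 10⁴ cells/well were exposed to varying compound concentrations for 72 h with an MTT read-out. CC50 is the concentration killing 50% of cells.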

Row | SMILES | Ratio CC50/IC50
25 | CN(C)CCNc1nc(NCCCNc2ccnc3cc(Cl)ccc23)nc(N2CCOCC2)n1 | 219.77
26 | O=C(NCCN1CCOCC1)C(=O)N1CCN(CCNc2ccnc3cc(Cl)ccc23)CC1 | 183.05
27 | CCN(CC)CCNc1nc(NCCNc2ccnc3cc(Cl)ccc23)nc(N2CCOCC2)n1 | 1663.75
28 | CCN(CC)CCNC(=O)C(=O)N1CCN(c2ccnc3cc(Cl)ccc23)CC1 | 1183.41
29 | CN(C)CCNC(=O)C(=O)N1CCN(CCNc2ccnc3cc(Cl)ccc23)CC1 | 65
30 | CCN(CC)CCNC(=O)C(=O)N1CCN(CCNc2ccnc3cc(Cl)ccc23)CC1 | 194
31 | O=C(NCCCNc1ccnc2cc(Cl)ccc12)C(=O)NCCCN1CCOCC1 | 1625.52
32 | Clc1ccc2c(NCCNc3nc(NCCN4CCOCC4)nc(N4CCOCC4)n3)ccnc2c1 | 1176.4
33 | CCCCNC(=O)C(=O)NCCNc1ccnc2cc(Cl)ccc12 | 18.88
34 | Clc1ccc2c(NCCCNc3nc(NCCN4CCOCC4)nc(N4CCOCC4)n3)ccnc2c1 | 1017.32
35 | CN(C)CCNc1nc(NCCCNc2ccnc3cc(Cl)ccc23)nc(N2CCCCC2)n1 | 330.11
36 | CCN(CC)CCNc1nc(NCCNc2ccnc3cc(Cl)ccc23)nc(N2CCCCC2)n1 | 223.13
37 | CN(C)CCNC(=O)C(=O)NCCNc1ccnc2cc(Cl)ccc12 | 383.03
38 | CCN(CC)CCNc1nc(NCCCNc2ccnc3cc(Cl)ccc23)nc(N2CCOCC2)n1 | 1068.32
39 | CN(C)CCNC(=O)C(=O)NCCCNc1ccnc2cc(Cl)ccc12 | 2527.65
40 | Clc1ccc2c(NCCNc3nc(NCCCN4CCOCC4)nc(N4CCCCC4)n3)ccnc2c1 | 65.21
41 | CN1CCN(c2nc(NCCNc3ccnc4cc(Cl)ccc34)nc(N3CCCCC3)n2)CC1 | 958.12
42 | O=C(NCCCN1CCOCC1)C(=O)NCCNc1ccnc2cc(Cl)ccc12 | 1567.05
43 | CN(C)CCNc1nc(NCCNc2ccnc3cc(Cl)ccc23)nc(N2CCCCC2)n1 | 1062.3
44 | O=C(NCCCNc1ccnc2cc(Cl)ccc12)C(=O)NCCN1CCOCC1 | 191.82
45 | Clc1ccc2c(NCCNc3nc(NCCCN4CCOCC4)nc(N4CCOCC4)n3)ccnc2c1 | 2405.86
46 | CCCCNC(=O)C(=O)NCCCNc1ccnc2cc(Cl)ccc12 | 38.13
47 | CCN(CC)CCNC(=O)C(=O)NCCNc1ccnc2cc(Cl)ccc12 | 605.61
48 | CN1CCN(c2nc(NCCCNc3ccnc4cc(Cl)ccc34)nc(N3CCOCC3)n2)CC1 | 704.25

Tested on: Plasmodium yoelii
Assay: Antiplasmodial activity against Plasmodium yoelii infected in Swiss mice (Mus musculus) erythrocytes assessed as inhibition of beta-hematin formation after 16 hrs by fluorescence assay
Format: functional, organism-based
Settings: Plasmodium yoelii, 16 h; in the assay text read “absorbance measurement at 400 nm” for “fluorescence assay”
Procedure, shortened: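 Plasma came from P. yoelii-infected mouse blood at about 50% parasitemia, collected in citrate and centrifuged. The mix held 100 mM sodium acetate pH 5.1, 50 µL plasma and 100 µM hemin substrate in 1.0 mL, run in triplicate at 37 °C for 16 h with shaking. The pellet was dissolved in Tris-HCl pH 7.4 with 2.5% SDS. Absorbance at 400 nm; IC50 by non-linear regression.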

Row | SMILES | IC50
49 | CN(C)CCNc1nc(NCCCNc2ccnc3cc(Cl)ccc23)nc(N2CCOCC2)n1 | 7.94 µg/mL (≈ 16.3 µM)
50 | O=C(NCCN1CCOCC1)C(=O)N1CCN(CCNc2ccnc3cc(Cl)ccc23)CC1 | 14.2 µg/mL (≈ 29.8 µM)
51 | CCN(CC)CCNc1nc(NCCNc2ccnc3cc(Cl)ccc23)nc(N2CCOCC2)n1 | 9.42 µg/mL (≈ 18.8 µM)
52 | CCN(CC)CCNC(=O)C(=O)N1CCN(c2ccnc3cc(Cl)ccc23)CC1 | < 20 µg/mL
53 | CN(C)CCNC(=O)C(=O)N1CCN(CCNc2ccnc3cc(Cl)ccc23)CC1 | < 20 µg/mL
54 | O=C(NCCCNc1ccnc2cc(Cl)ccc12)C(=O)NCCCN1CCOCC1 | 8.74 µg/mL (≈ 20.1 µM)
55 | Clc1ccc2c(NCCNc3nc(NCCN4CCOCC4)nc(N4CCOCC4)n3)ccnc2c1 | 17.2 µg/mL (≈ 33.4 µM)
56 | CCCCNC(=O)C(=O)NCCNc1ccnc2cc(Cl)ccc12 | 6.76 µg/mL (≈ 19.4 µM)
57 | Clc1ccc2c(NCCCNc3nc(NCCN4CCOCC4)nc(N4CCOCC4)n3)ccnc2c1 | 8.72 µg/mL (≈ 16.5 µM)
58 | CN(C)CCNc1nc(NCCCNc2ccnc3cc(Cl)ccc23)nc(N2CCCCC2)n1 | 8.19 µg/mL (≈ 16.9 µM)
59 | CCN(CC)CCNc1nc(NCCNc2ccnc3cc(Cl)ccc23)nc(N2CCCCC2)n1 | 10.2 µg/mL (≈ 20.4 µM)
60 | CN(C)CCNC(=O)C(=O)NCCNc1ccnc2cc(Cl)ccc12 | 11.1 µg/mL (≈ 30.5 µM)
61 | CCN(CC)CCNc1nc(NCCCNc2ccnc3cc(Cl)ccc23)nc(N2CCOCC2)n1 | 10.6 µg/mL (≈ 20.7 µM)
62 | CN(C)CCNC(=O)C(=O)NCCCNc1ccnc2cc(Cl)ccc12 | 7.98 µg/mL (≈ 21.1 µM)
63 | Clc1ccc2c(NCCNc3nc(NCCCN4CCOCC4)nc(N4CCCCC4)n3)ccnc2c1 | 7.79 µg/mL (≈ 14.8 µM)
64 | CN1CCN(c2nc(NCCNc3ccnc4cc(Cl)ccc34)nc(N3CCCCC3)n2)CC1 | 9.1 µg/mL (≈ 18.9 µM)
65 | O=C(NCCCN1CCOCC1)C(=O)NCCNc1ccnc2cc(Cl)ccc12 | 7.18 µg/mL (≈ 17.1 µM)
66 | CN(C)CCNc1nc(NCCNc2ccnc3cc(Cl)ccc23)nc(N2CCCCC2)n1 | 13.3 µg/mL (≈ 28.4 µM)
67 | O=C(NCCCNc1ccnc2cc(Cl)ccc12)C(=O)NCCN1CCOCC1 | 10.7 µg/mL (≈ 25.4 µM)
68 | Clc1ccc2c(NCCNc3nc(NCCCN4CCOCC4)nc(N4CCOCC4)n3)ccnc2c1 | 8.58 µg/mL (≈ 16.2 µM)
69 | CCCCNC(=O)C(=O)NCCCNc1ccnc2cc(Cl)ccc12 | 15.7 µg/mL (≈ 43.2 µM)
70 | CCN(CC)CCNC(=O)C(=O)NCCNc1ccnc2cc(Cl)ccc12 | 7.01 µg/mL (≈ 17.9 µM)
71 | CN1CCN(c2nc(NCCCNc3ccnc4cc(Cl)ccc34)nc(N3CCOCC3)n2)CC1 | 8.55 µg/mL (≈ 17.2 µM)

Same assay, conditions: in the assay text read “absorbance measurement at 400 nm” for “fluorescence assay”

Row | SMILES | IC50
72 | CCN(CC)CCNC(=O)C(=O)N1CCN(CCNc2ccnc3cc(Cl)ccc23)CC1 | Not Active

Tested on: Plasmodium yoelii
Assay: Antimalarial activity against chloroquine-resistant Plasmodium yoelii N67 infected in Swiss mice (Mus musculus) assessed as inhibition of parasitaemia at 50 mg/kg, intraperitoneally administered daily for 4 days measured on day 4 post-infection
Format: functional
Settings: not given
Procedure, shortened: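 Swiss mice were inoculated with 1 × 10⁶ P. yoelii N-67 parasitized RBC on day 0. Groups of five received compound as an aqueous suspension with a few drops of Tween 80, at 50 mg/kg/day intraperitoneally once daily from day 0 to 3. Parasitaemia was read from thin smears on day 4, with group-mean percent suppression against untreated controls.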

Row | SMILES | Activity
73 | CN1CCN(c2nc(NCCNc3ccnc4cc(Cl)ccc34)nc(N3CCCCC3)n2)CC1 | Toxic

Same assay, conditions: N67, ip, 96 h, route intraperitoneal

Row | SMILES | inhibition in vivo at 50 mg/kg
74 | O=C(NCCCNc1ccnc2cc(Cl)ccc12)C(=O)NCCCN1CCOCC1 | 21.4%
75 | CN(C)CCNC(=O)C(=O)NCCCNc1ccnc2cc(Cl)ccc12 | 70.5%
76 | O=C(NCCCN1CCOCC1)C(=O)NCCNc1ccnc2cc(Cl)ccc12 | 43.6%
